For 5 molecules, K and Tm results are on record in ChEMBL document CHEMBL1122543, “A substituent constant analysis of the interaction of substituted naphthalene monoimides with DNA” (J Med Chem, 1984).

For experiment [1], the system named is Nucleic Acid. The experiment can be described thus: Relative binding affinity for calf thymus DNA in MES 10 at 25 degrees C (Spectrophotometric data). The experiment is classed as nucleic-acid assay. The settings on record: Bos taurus. In a few lines:
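Spectrophotometric titration of ~1 × 10^-3 M compound stock into calf thymus DNA in MES 10 buffer at 25 °C. Each point averages 100 absorbance readings. Absorbances converted to ν (mol bound per mol base pairs) and free ligand using free and bound extinction coefficients. K and site size n come from a nonlinear least-squares fit of the Scatchard plot to the site exclusion model, in base-pair molarity.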

The subject of experiment [2] is Nucleic Acid. The experiment is described as follows: Thermal melting point of calf thymus DNA complexed with monoimide in MES 00 buffer (Spectrophotometric data). The settings on record: Bos taurus. The experiment is classed as functional.

In experiment [1], `CN(C)CCCN1C(=O)c2cccc3cc([N+](=O)[O-])cc(c23)C1=O` displayed a K of 0.0234. Besides, the Tm in experiment [2] stood at 77.6 °C.
For `CN(C)CCCN1C(=O)c2cccc3cc(N)cc(c23)C1=O`, in that order: 0.0112 and 70.6 °C.
For `CN(C)CCCN1C(=O)c2cccc3c(N)ccc(c23)C1=O`, in that order: 0.0162 and 70.6 °C.
For `CN(C)CCCN1C(=O)c2cccc3c([N+](=O)[O-])ccc(c23)C1=O`, in that order: 0.0083 and 71.7 °C.
Take `CN(C)CCCN1C(=O)c2cccc3cccc(c23)C1=O`: the K in experiment [1] was 0.0089. Besides, in experiment [2], the Tm turned out to be 71.9 °C.
